Screens: PubChem BioAssay, The Scripps Research Institute Molecular Screening Center
Most compounds without a hit are left out; they make up all but 3.9% or so of the library.
TAAR1 ag – human TAAR1 agonism | Q96RJ0 | CHO RD-HGA16 TAAR1, Fluo-8 calcium fluorescence; vehicle wells 0%, saturating PEA agonist 100% | activation, % at 3 µM | actives 0.99% (n = 360,000) | AID 624467;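 active = activation above the mean activation of all test compounds in the run plus 3 SD, cut at about 38% in these data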
Target sequence (Q96RJ0 whole entry, looked up): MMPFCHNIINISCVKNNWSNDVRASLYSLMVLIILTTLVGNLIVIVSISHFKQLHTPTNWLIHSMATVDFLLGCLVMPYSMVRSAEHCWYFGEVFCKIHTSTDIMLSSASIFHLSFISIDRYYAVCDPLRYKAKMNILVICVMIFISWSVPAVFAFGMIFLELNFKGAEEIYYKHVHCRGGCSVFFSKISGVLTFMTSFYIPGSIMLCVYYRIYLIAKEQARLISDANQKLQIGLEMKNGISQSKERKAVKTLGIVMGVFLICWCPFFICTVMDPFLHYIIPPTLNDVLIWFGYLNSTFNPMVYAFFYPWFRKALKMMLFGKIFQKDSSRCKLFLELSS
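test system = CHO RD-HGA16 cells carrying human TAAR1 plus Gα16 | schedule = 17-24 h seeding, 75 min 37 °C dye, 30 min RT | compound dosing = 3 µM single concentration | control set = DMSO and PEA EC100 | replicates = n 1 | signal = Fluo-8 fluorescence, 5 s baseline then 140 s kinetic read | measure = percent activation vs PEA EC100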
CHO parental Ca – signal in parental CHO cells, OX1R antagonist counter-screen | parental CHO-K1, ATP-induced calcium, Fluo-8 fluorescence | inhibition, % at 5.6 µM | actives 0.63% (n = 330,000) | AID 463079;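 active = inhibition above that plate's mean sample inhibition plus 3 SD, cut at about 26% in these data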;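 also: 0% = ATP-challenged DMSO wells and 100% = DMSO wells without ATP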
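Material: Parental CHO cells | Reagent: ATP | Compound dosing: Single nominal dose of 5.6 µM per compound | Detection: Intracellular calcium via Fluo-8 no-wash fluorescent dye | Read-out: % inhibition of ATP-induced calcium mobilization | Benchmarks: Low control ATP plus DMSO, high control DMSO only | Replicates: Singlicate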
OX1R antag-1 – human HCRTR1 antagonism | O43613 | actives 0.43% (n = 330,000) | CHO/OX1R cells, Fluo-8 calcium fluorescence, orexin A | inhibition, % at 5 µM;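 active = inhibition above its plate's threshold, mean inhibition of all tested compounds on the plate plus 3 SD, cut at about 37% in these data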;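 also: 0% = orexin A challenge wells and 100% = SB-334867-A antagonist wells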
TAAR1 antagonist – human TAAR1 antagonism | inhibition, % at 3 µM | AID 624466 | Q96RJ0 | CHO RD-HGA16 TAAR1, Fluo-8 calcium fluorescence, antagonist | actives 1.5% (n = 360,000);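 active = inhibition above a per-plate cutoff, the mean inhibition of test compounds on that plate plus 3 SD, cut at about 49% in these data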;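 also: 0% = DMSO plus EC80 beta-PEA response and 100% = DMSO alone without agonist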
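Test system: CHO RD-HGA16 cells bearing hTAAR1 | Reagent: β-PEA, EC80 | Compound dosing: 3 µM, single point | Schedule: Dye loading 75 min at 37 °C, then 30 min room temperature | Signal: Calcium fluorescence with Fluo-8 | Evaluation: Percent inhibition of PEA-evoked calcium signal, max/basal emission ratio | Control set: DMSO-only wells and EC80 β-PEA-stimulated wells | Repeats: Singlicate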
OX1R antag-2 – OX1R (human) antagonism; inhibition, % at 6.6 µM; actives 1.8% (n = 330,000); OX1R-expressing cells, FRET antagonist read-out; O43613; in the data active = inhibition mostly above about 38%, no sharp cut-off; inactive = mostly below about 40%;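 also: 0% = agonist challenge alone and 100% = reference antagonist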
* marks the source's active call; other numbers are inactive results; / = not tested or not shown.

SMILES	TAAR1 ag	CHO parental Ca	OX1R antag-1	TAAR1 antagonist	OX1R antag-2
CCOC(=O)[C@]12CCCC=C1N(Cc1ccc3c(c1)OCO3)C(=O)[C@H](CC(=O)NCCC(C)C)C2	2	/	/	-14	/
O=C(NC1CCCC1)C(c1ccccc1)N(Cc1ccc2c(c1)OCO2)C(=O)Cc1cccs1 (centres undefined)	17	-1	-23	51*	59
CNC(=O)c1c(NC(=O)c2cccc(C)c2)sc2c1CCC2	3	-20	-18	-16	44*
COc1cc(/C=N/Nc2snc(SC)c2C#N)ccc1O	37	-11	45	24	81*
CC1(C(=O)NCCCN2CCCC2=O)CCN1CCc1ccccc1 (centres undefined)	2	/	/	-10	/
COc1ccc(Cc2nnc(NC(=O)Nc3ccc(C)cc3)s2)cc1OC	3	-24	-35	-6	3
CCN=C1NC(c2ccc(C(F)(F)F)cc2)C(C(=O)OC)=C(C)N1Cc1ccccc1C(F)(F)F (centres undefined)	19	/	/	21	/
COc1cccc(NC(=O)n2ncc3c(C)cccc32)c1	4	-5	-25	-14	0
O=S(=O)(c1cccc2nsnc12)N1CCCC1	7	0	-5	-1	19
COC(=O)CC#C[C@H](C)[C@@H](NS(=O)(=O)c1ccc([N+](=O)[O-])cc1)C(C)(C)C	-2	/	/	-6	/
O=S(=O)(NCCc1ccccc1)c1cccc2nsnc12	-3	-13	-5	-10	24
CC(=O)Nc1nc(-c2ccc3c(c2)CCN3C(=O)C2CC2)c(C)s1	2	-10	-11	-11	48*
CCOc1ccc(N)c(SSc2cc(OCC)ccc2N)c1	21	47*	24	-7	5
N#CC1=C(N)SC(N)=C(C#N)C1Cc1ccccc1	43*	5	36	38	39*
O=C(NN1c2ccccc2CCc2ccccc21)c1ccccc1Br	-2	4	13	-4	66*
Nc1ccn(C2OC(CCl)C(O)C2O)c(=O)n1 (centres undefined)	7	/	/	-16	/
O=C(NCCc1c[nH]c2ccccc12)c1c(Cl)nc2sccn12	39*	-2	-21	23	39
COc1cc(/C=C/C(=O)OCC(=O)Nc2ccccc2Sc2ccc(Cl)cc2)ccc1O	1	62*	28	41	34
CC(=O)Nc1cc(-c2ccccc2)cn2c(-c3ccc(F)cc3)cnc12	6	/	/	49*	/
Cc1sc2ncnc(N3CCC(C(=O)Nc4ccc(OC(F)F)c(Cl)c4)CC3)c2c1C	6	-8	17	28	30*
Cn1cc([N+](=O)[O-])c(C(=O)NNC(=O)c2ccc([N+](=O)[O-])cc2Cl)n1	-1	4	-13	14	44*
Cc1cc(C)c(C(=O)NC2CCCc3c2cnn3-c2cccc(C)c2C)o1 (centres undefined)	3	-17	2	-24	59*
C(=NNc1ccc2ccccc2n1)c1ccccn1	-1	/	/	9	/
CC(C(=O)NC1CCCC1)N(C(=O)Cn1nnc(-c2ccc(F)cc2)n1)c1ccccc1F (centres undefined)	19	-28	-16	52*	20
CCOC(=O)c1c(C)[nH]c(C(=O)CN2C(=O)NC3(CCCC3)C2=O)c1C	3	-23	-20	-29	8
SMILES	TAAR1 ag	CHO parental Ca	OX1R antag-1	TAAR1 antagonist	OX1R antag-2
CCOC(=O)c1cc(=O)c2c([N+](=O)[O-])ccc(OC)c2o1	0	-7	12	-8	70*
CCOC(=O)C1(Cc2ccccc2)CCN(Cc2cc(OC)c3c(c2)OCO3)CC1	4	-13	-13	0	13
N#C/C(=C\c1ccc(O)cc1)c1nc2ccccc2o1	15	-2	-4	22	24
CC(C)CNC(=O)COC(=O)CNC(=O)c1cc(Cl)cc([N+](=O)[O-])c1	7	-9	-5	-14	47
O=C(O)CCNc1nc(-c2ccccc2)nc2ccccc12	7	3	9	-21	14
COc1ccc(C(=O)/C(=C\c2ccco2)N2C=CC=CC2=C(C#N)C#N)cc1	/	26	31	/	66*
Cc1cccc(Cn2cnc3c(nnn3Cc3ccc(F)cc3)c2=O)c1	13	-11	-20	26	12
CSCCC(NC(=O)c1ccc([N+](=O)[O-])cc1Cl)C(=O)OCC(=O)C12CC3CC(CC(C3)C1)C2 (centres undefined)	2	-8	-14	-2	8
Cc1cc(C)c(S(=O)(=O)/N=C2/C=C(Sc3ncn[nH]3)C(=O)c3ccccc32)cc1C	30	-6	0	45	63*
CC(/C=N/Nc1nc2ccccc2[nH]1)=C\c1ccccc1	40*	-9	1	38	30
Cc1ccn2cc(-c3cccc([N+](=O)[O-])c3)nc2c1	-1	-18	-25	16	66*
COc1ccc(Oc2c(Cl)cnn(-c3ccc(C)cc3)c2=O)cc1	12	-6	-27	7	11
CNc1cc(C(=O)Nc2cccc(OCc3ccccc3)c2)ncn1	5	/	/	29	/
O=C(Nc1ccc(N2CCOCC2)cc1)c1csc([C@H]2C[C@H](O)[C@@H](CO)O2)n1	2	/	/	-21	/
N#Cc1cccc(C#N)c1Oc1ccc(S(=O)(=O)Nc2ccc(Cl)cc2)cc1	18	43*	13	12	13
CC(=O)c1ccc(NC(=S)NCc2ccc(Cl)cc2Cl)cc1	25	40*	40*	26	30
CN(CC(=O)Nc1ccccc1Br)C(=O)c1cc(Cl)nc2ccccc12	7	-14	-24	15	4
COc1ccc(N(C(=O)Cn2nnc(-c3ccc(F)cc3)n2)C(C)C(=O)NC2CCCC2)cc1 (centres undefined)	-3	-22	-24	-7	6
CCCCN(CC)CCNC(=O)C1CCN(S(=O)(=O)c2cccc3nsnc23)CC1	0	-17	-22	-14	51*
CCN(CC)C(=O)c1cccc(NC(=O)c2cc(-c3ccccn3)nc3ccccc23)c1	17	-15	-7	49*	8
CCOc1ccc(S(=O)(=O)Nc2ccc(C(=O)NCC(c3ccco3)N3CCCCC3)cc2)cc1 (centres undefined)	14	-5	-15	-7	14
COCCNC(=O)C(c1ccc(F)cc1)N(Cc1ccccc1)C(=O)CCC(=O)Nc1ccccn1 (centres undefined)	0	-25	10	3	70*
COc1ccc(N2C(=O)c3n[nH]c(C(C)C)c3C2c2ccc(C)cc2)cc1 (centres undefined)	4	/	/	-29	/
O=C(c1cc(-c2ccncc2)nc2ccc(Br)cc12)N1CCN(Cc2ccc3c(c2)OCO3)CC1	15	-14	-22	62*	10
CC(=O)Nc1ccc(Nc2ccc([N+](=O)[O-])cn2)cc1	3	10	-5	6	22
COc1cccc(Cl)c1NC(=O)N1CCc2c([nH]c3ccccc23)C1C(F)(F)F (centres undefined)	0	1	-25	-12	10
Fc1ccc(-n2nnnc2-c2cnc(-c3cccs3)nc2C(F)(F)F)cc1	16	51*	39	79*	83*
